Experimental data as given in PMC10938568 (Science Advances, 2021).

Experiments:
HEK293T cells = assay: LC3 lipidation / GFP-LC3B puncta, WT or ATG13_KO cells; assay type: cell-based, human; conditions: for LC3 lipidation / puncta (in words): HEK293T WT or ATG13_KO, MK6-83 25 μM, C8 2 μM, AZD8055 1 μM
Outline: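 HEK293T cells in DMEM with 10% FBS and 1% penicillin/streptomycin at 37°C, 5% CO2, treated over a time course. Lysates denatured in Laemmli buffer at 100°C for 5 min. Immunoblot: primary antibodies in 5% BSA/TBS-0.2% Tween 20 overnight at 4°C; HRP secondaries at 1:20,000 for 1 h at room temperature. GFP-LC3B followed by time-lapse imaging.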

FLCN-FNIP1 complex = assay: Co-immunoprecipitation of GABARAP with FLCN-FNIP1; assay type: binding, human; conditions: HEK293T cells, transfected 20 hours
[1] = test system: primary bone marrow–derived macrophages (BMDMs); assay: LC3 puncta in primary BMDMs, ATG16L1 WT or K490A; assay type: cell-based, mouse; conditions: 1 hour
TFEB = TFEB activation / nuclear localization; assay type: cell-based
Outline: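 FNIP1/2_DKO HeLa expressing WT or LIR FNIP1 were stimulated with two TRPML1-activating agents (2 μM and 1 μM). TFEB was immunostained with primary antibody overnight at 4°C, then Alexa secondary (1:1000) with DAPI for 1 h at RT. TFEB nuclear localization was scored by high-content imaging, ≥1500 cells per condition. Values are means ± SD; unpaired t test.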

FNIP1/2_DKO HeLa cells = assay: GPNMB protein level; assay type: cell-based; conditions: prolonged treatment; WT or LIR FNIP1 in FNIP1/2_DKO HeLa
Outline: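 GPNMB, a TFEB/TFE3 target, was read by Western blot in FNIP1/2_DKO HeLa re-expressing WT or LIR-variant FNIP1 after prolonged stimulation to activate TRPML1. Cells were grown at 37°C in 5% CO2. Lysates were denatured in Laemmli buffer (100°C, 5 min). Primary antibody (1:1000 unless noted) was in 5% BSA/TBS-0.2% Tween 20, overnight at 4°C. HRP secondary was 1:20,000, 1 h at RT.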

[2] = test system: FLCN-FNIP1 complex in HeLa cells; assay: FLCN-FNIP recruitment to membrane fractions, Western blot; assay type: cell-based; conditions: monensin 1uM, C8 2uM, 30 min; WT or TRPML1_KO HeLa
Outline: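 HeLa cells (WT or TRPML1_KO) grown in DMEM with 10% FBS and 1% penicillin/streptomycin at 37°C, 5% CO2. 1.5 × 10^6 cells plated the day before treatment. Membrane fractions prepared with a commercial kit and denatured in Laemmli buffer at 100°C for 5 min. Immunoblot: primary antibodies in 5% BSA/TBS-0.2% Tween 20 at 4°C overnight; HRP secondaries at 1:20,000 for 1 h at room temperature.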

How did the “LC3 lipidation / puncta (in words)” value (HEK293T cells) turn out when `Cc1ccc(S(=O)(=O)Nc2ccccc2N2CCCCC2)s1` [MK6-83] was run?
The value was “rapid conversion of LC3 from its cytoplasmic “I” form to the lipidated, punctate “II” form in both wild-type (WT) and autophagy-deficient cells (ATG13_KO)”.

With “GABARAP: full-length human GABARAP (1 to 117), ATG8 family protein” as the compound, how does the “interaction with FLCN-FNIP1 complex (in words)” value (FLCN-FNIP1 complex) read?
Its value is “interacts with GABARAP through LIR-dependent binding”.

`CC1=CC(C)(C)N(C(=O)CN2C(=O)c3ccccc3C2=O)c2ccccc21` [ML-SA1] was tested. Which “LC3 puncta in BMDMs (in words)” value [1] did it give?
The value was “unable to induce LC3 puncta in ATG16L1^K490A-expressing cells”.

And the “LC3 lipidation / puncta (in words)” value (HEK293T cells)?
The value was “rapid conversion of LC3 from its cytoplasmic “I” form to the lipidated, punctate “II” form in both wild-type (WT) and autophagy-deficient cells (ATG13_KO)”.

`COc1ccc(-c2ccc3c(N4CCOC[C@@H]4C)nc(N4CCOC[C@@H]4C)nc3n2)cc1CO` [AZD8055] was tested. Which “TFEB activation versus ATG16L1 allele status (in words)” value (TFEB; ATG16L1_KO HeLa reexpressing ATG16L1 variants) did it give?
Its value is “activated TFEB irrespective of ATG16L1 allele status”.

What about the “TFEB activation / nuclear accumulation (in words)” value (TFEB; HeLa) of the same compound?
Its value is “robust TFEB activation”.

What about the “GPNMB protein levels (in words)” value (FNIP1/2_DKO HeLa cells) of the same compound?
Its value is “largely suppressed”.

What about the “LC3 lipidation, sensitivity to BafA1 or PIK-III (in words)” value (HEK293T cells; BafA1 100 nM, PIK-III 5 μM) of the same compound?
The value was “sensitive to the VPS34 inhibitor PIK-III and potentiated with the vacuolater ATPase (V-ATPase) inhibitor bafilomycin A1 (BafA1)”.

And the “LC3 lipidation / puncta (in words)” value (HEK293T cells)?
Its value is “able to regulate LC3 lipidation in WT but not ATG13_KO cells”.

Which “TFEB activation, effect of BafA1 cotreatment (in words)” value (TFEB; BafA1 100 nM, acute, HeLa) does the source give for `CO/C1=C\C(C)=C\[C@@H](C)[C@@H](O)[C@@H](C)C/C(C)=C/C=C/[C@H](OC)[C@@H]([C@@H](C)[C@@H](O)[C@H](C)[C@@]2(O)C[C@@H](O)[C@H](C)[C@@H](C(C)C)O2)OC1=O` [BafA1, bafilomycin A1] here?
Its value is “sufficient to block TFEB activation by TRPML1 agonists; however, it did not affect TFEB activation upon mTOR inhibition”.

Which results are given for `CC[C@@]1([C@@H]2O[C@@H]([C@H]3O[C@@](O)(CO)[C@H](C)C[C@@H]3C)C[C@@H]2C)CC[C@H]([C@]2(C)CC[C@]3(C[C@H](O)[C@@H](C)[C@@H]([C@@H](C)[C@@H](OC)[C@H](C)C(=O)O)O3)O2)O1` [monensin]?
TFEB activation, FNIP1-LIR dependence (in words) (TFEB; FNIP1-WT or FNIP1-LIR in FNIP1/2_DKO HeLa, monensin 1uM, 4 hr): regulated TFEB activation in an FNIP1-LIR domain–dependent manner; FLCN-FNIP membrane recruitment (in words) [2]: could induce FLCN-FNIP1 complex sequestration independently of TRPML1
